According to ChEMBL document CHEMBL1121798, “Puromycin analogues. Effect of aryl-substituted puromycin analogues on the ribosomal peptidyltransferase reaction” (J Med Chem, 1981):
Activity calls are given as the source filed them. The rule behind the calls is not given here.

Columns and labels:
Escherichia coli [1] = experiment: Vmax in the peptidyltransferase reaction; type: functional
Method in brief: (§1)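 E. coli ribosomes (washed, 2.78 A260 units) loaded with Ac[14C]Phe-tRNA (21 pmol) in 100 mM Tris-Cl pH 7.5, 100 mM NH4Cl, 15 mM Mg(OAc)2, 0.65 mM DTT, 1.2 mM GTP, FWR, poly(U), 28 °C for 8 min. Analogue then added as acceptor. Radiolabelled product counted and blank-corrected. Duplicates at five substrate concentrations. Km/Vmax from double-reciprocal plots by Wilkinson analysis.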

Escherichia coli [2] = experiment: Michaelis constant (Km) in the peptidyltransferase reaction; type: functional; method in brief: as §1
Escherichia coli [3] = experiment: Compound was evaluated for the substrate activity in the peptidyltransferase reaction of Escherichia coli ribosomes.
Escherichia coli [4] = experiment: Michaelis constant (Km) in the peptidyltransferase reaction; Inactive; type: functional; method in brief: as §1

Row | Compound | Vmax (Escherichia coli [1]) [pmol/min] | Km (Escherichia coli [2]) [µM] | Substrate efficiency (Escherichia coli [3]) [%] | Km (Escherichia coli [4])
1 | CCCC(=O)Nc1ccc(CC(N)C(=O)NC2C(CO)OC(n3cnc4c(N(C)C)ncnc43)C2O)cc1 (stereo unspecified) | 0.53 | 367 | 19.5 | 
2 | COc1ccc(C[C@H](N)C(=O)N[C@H]2[C@@H](O)[C@H](n3cnc4c(N(C)C)ncnc43)O[C@@H]2CO)cc1 | 0.99 | 134 | 100 | 
3 | CN(C)c1ncnc2c1ncn2C1OC(CO)C(NC(=O)C(N)Cc2ccc(NC(=O)CBr)cc2)C1O (stereo unspecified) |  |  |  | inactive
4 | CN(C)c1ncnc2c1ncn2C1OC(CO)C(NC(=O)C(N)Cc2ccc([N+](=O)[O-])cc2)C1O (stereo unspecified) | 0.39 | 255 | 20.7 | 
5 | CC(=O)Nc1ccc(CC(N)C(=O)NC2C(CO)OC(n3cnc4c(N(C)C)ncnc43)C2O)cc1 (stereo unspecified) | 0.45 | 256 | 23.7 | 
6 | CN(C)c1ncnc2c1ncn2C1OC(CO)C(NC(=O)C(N)Cc2ccc(N)cc2)C1O (stereo unspecified) | 0.79 | 120 | 89 | 
